Measured values pooled from the literature.
Each line is one published result; the experiments were not run side by side.
Target: LIM domain kinase 1 (LIMK1, Homo sapiens, UniProt P53667)

SMILES | effect on | mode | technique | concentration | measurement | value
CC(C)S(=O)(=O)c1ccc2nccc(Nc3ccc4sc(C5CCCC5)nc4c3)c2c1 | enzyme activity | inhibitor | – | 1 µM | activity vs control | 82%
CO[C@@H]1[C@H](N(C)C(=O)c2ccccc2)C[C@H]2O[C@]1(C)n1c3ccccc3c3c4c(c5c6ccccc6n2c5c31)C(=O)NC4 | enzyme activity | inhibitor | – | 1 µM | inhibition | 12%
C[C@H]1CC[C@H](n2c3cnccc3c3cnc(Nc4ccc5c(n4)CCN(C(=O)CO)C5)nc32)CC1 | binding | – | competition with immobilised ligand | 1 µM | remaining binding | 98%
C1=C/COCc2cc(ccc2OCCN2CCCC2)Nc2nccc(n2)-c2cccc(c2)COC/1 | binding | – | – | 0.1 µM | remaining binding | 82%
C=CC(=O)N1CCC[C@@H](n2nc(-c3ccc(Oc4ccccc4)cc3)c3c(N)ncnc32)C1 | enzyme activity | inhibitor | – | 1 µM | inhibition | 76%
C#Cc1cc(-c2cc(Nc3nc(N[C@@H](C)c4ccc(F)cn4)ncc3Cl)n[nH]2)ccc1C=O | enzyme activity | inhibitor | – | 0.2 µM | inhibition | 24.2%
CN1CCN(C(=O)c2ccc(NC(=O)Nc3ccc(N(C)c4ccnc(Nc5ccc(CS(C)(=O)=O)cc5)n4)cc3)cc2)CC1 | binding | – | competition with immobilised ligand | 1 µM | remaining binding | 61%
CCCCC(=O)Nc1ccc(-c2ccc3ncn(CCC)c(=O)c3c2)cn1 | binding | – | competition with immobilised ligand | 0.5 µM | remaining binding | 96%
